{"data": "Results gathered from unrelated publications", "read-out": "cell growth or viability", "note": "Protocols differ between the studies behind these lines."}
{"Compound": "CN1C(=O)CCC(N2Cc3c(C#CC4CCN(C(=O)[C@H]5CC[C@H](NC(=O)[C@@H]6NC7(CCCCC7)[C@@]7(C(=O)Nc8cc(Cl)ccc87)[C@H]6c6cccc(Cl)c6F)CC5)CC4)cccc3C2=O)C1=O (stereo partly drawn)", "cell line": "RS4-11", "IC50 [µM]": 0.751}
{"Compound": "COc1cc2c3c(n(CCCN4CCOCC4)c(=O)c2cc1OC)-c1nc2c(cc1C3=O)OCO2", "cell line": "RS4-11", "test": "MTS", "conditions": "72 h", "IC50 [µM]": 0.283}
{"Compound": "C=CC(=O)Nc1cc(Nc2nccc(-c3cn(C)c4ccccc34)n2)c(OC)cc1N(C)CCN(C)C", "cell line": "NCI-H460", "conditions": "72 h", "IC50 [µM]": 5.38}
{"Compound": "O=C1CCN2C(=O)CCC2C(=O)Nc2ccccc21 (stereo not drawn)", "cell line": "L6", "IC50 [µM]": "> 390"}
{"Compound": "COc1cc2nc(N3CCN(C(=O)C4COc5ccccc5O4)CC3)nc(N)c2cc1OC (stereo not drawn)", "cell line": "HNE1", "test": "MTT", "conditions": "48 h", "IC50 [µM]": 22.4}
{"Compound": "COc1cc2c3c(n(CCCNC(C)C)c(=O)c2cc1OC)-c1nc2c(cc1C3=O)OCO2", "cell line": "RS4-11", "test": "MTS", "conditions": "72 h", "IC50 [µM]": 0.053}
{"Compound": "O=C1CCN2C(=O)c3cc(F)c(F)cc3C2C(=O)Nc2ccccc21 (stereo not drawn)", "cell line": "L6", "IC50 [µM]": "> 290"}
{"Compound": "CC(C)C[C@@H]1NC(=O)CNC(=O)[C@H](CC(N)=O)NC(=O)[C@H](CCCNC(=N)N)NC(=O)[C@H]([C@@H](C)O)NC(=O)[C@@H]2CSSC[C@@H]3NC(=O)[C@H]([C@@H](C)O)NC(=O)CNC(=O)CNC(=O)[C@H](C(C)C)NC(=O)[C@@H]4CSSC[C@H](NC(=O)[C@H]([C@@H](C)O)NC(=O)[C@H](CSSC[C@H](NC(=O)[C@H](C(C)C)NC(=O)[C@@H]5CCCN5C1=O)C(=O)NCC(=O)N[C@@H](CCC(=O)O)C(=O)N[C@@H]([C@@H](C)O)C(=O)N4)NC(=O)CNC(=O)[C@@H]1CCCN1C(=O)[C@H]([C@@H](C)O)NC(=O)[C@H](CC(N)=O)NC3=O)C(=O)N[C@@H](CO)C(=O)N[C@@H](Cc1c[nH]c3ccccc13)C(=O)N1CCC[C@H]1C(=O)N[C@@H](C(C)C)C(=O)N2", "cell line": "Sf9", "test": "MTT", "conditions": "24 h", "IC50 [µM]": 2.8}
{"Compound": "N=C(NN=CCc1ccc(OC(F)(F)F)cc1)NN=CCc1ccc(OC(F)(F)F)cc1", "cell line": "L6", "test": "resazurin", "conditions": "70 h", "IC50 [µM]": 4.02}
{"Compound": "O=C1c2ccccc2C23C(=O)Nc4ccccc4C2(O)CCN13 (stereo not drawn)", "cell line": "L6", "IC50 [µM]": "> 330"}
{"Compound": "COc1cc2c3c(n(CCCn4ccnc4)c(=O)c2cc1OC)-c1nc2c(cc1C3=O)OCO2", "cell line": "RS4-11", "test": "MTS", "conditions": "72 h", "IC50 [µM]": 0.12}
{"Compound": "N=C(NN=Cc1ccc(N2CCOCC2)cc1)NN=Cc1ccc(N2CCOCC2)cc1", "cell line": "L6", "test": "resazurin", "conditions": "70 h", "IC50 [µM]": 2.3}
{"Compound": "O=C1CCN2C(=O)c3ccccc3C2C(=O)Nc2cc(F)ccc21 (stereo not drawn)", "cell line": "L6", "IC50 [µM]": "> 300"}
{"Compound": "CO[C@]12C[C@@H](COC(=O)c3cncc(Br)c3)CN(C)[C@@H]1Cc1cn(C)c3cccc2c13", "cell line": "HNE1", "test": "MTT", "conditions": "48 h", "IC50 [µM]": 1.45}
{"Compound": "CN1C(=O)C2c3ccccc3C(=O)N2CCC(=O)c2ccccc21 (stereo not drawn)", "cell line": "L6", "IC50 [µM]": "> 300"}
{"Compound": "N=C(N/N=C/c1ccc(Oc2ccc(Cl)cc2)cc1)N/N=C/c1ccc(Oc2ccc(Cl)cc2)cc1", "cell line": "L6", "test": "resazurin", "conditions": "70 h", "IC50 [µM]": 3.18}
{"Compound": "C=C(F)C(=O)N1CCN(c2nc(OC[C@@H]3CCCN3C)nc3c2CCN(c2cccc4cccc(Cl)c24)C3)C[C@@H]1CC#N", "cell line": "KYSE-410", "test": "ATP luminescence", "IC50 [µM]": 3.07}
{"Compound": "Cc1c(C(=O)O)ccc2c3n(nc12)[C@@H]1[C@H](C3)N(CC2CC2)[C@@]2(C(=O)Nc3cc(Cl)ccc32)[C@H]1c1cccc(Cl)c1F", "cell line": "Colon 26", "test": "resazurin", "conditions": "72 h", "IC50 [µM]": 0.259}
{"Compound": "N#Cc1cccc(C=NNC(=N)NN=Cc2cccc(C#N)c2)c1", "cell line": "L6", "test": "resazurin", "conditions": "70 h", "IC50 [µM]": 6.65}
{"Compound": "CC(C)c1ccccc1[C@@H]1CCCN1C1CC2(CCN(c3ccc(C(=O)NS(=O)(=O)c4ccc(NC[C@H]5CC[C@](C)(O)CC5)c([N+](=O)[O-])c4)c(Oc4cnc5[nH]ccc5c4)c3)CC2)C1", "cell line": "RS4-11", "test": "ATP luminescence", "conditions": "48 h", "IC50 [µM]": 0.00056}
{"Compound": "Cc1cc(/C=C/C#N)cc(C)c1Nc1ccnc(Nc2ccc(C#N)cc2)n1", "cell line": "HK-1", "test": "MTT", "conditions": "48 h", "IC50 [µM]": 7.59}
{"Compound": "N=C(N/N=C/c1ccc(Oc2ccccc2)cc1)N/N=C/c1ccc(Oc2ccccc2)cc1", "cell line": "L6", "test": "resazurin", "conditions": "70 h", "IC50 [µM]": 4.44}
{"Compound": "COc1cc2nc(N3CCN(C(=O)c4ccco4)CC3)nc(N)c2cc1OC", "cell line": "HK-1", "test": "MTT", "conditions": "48 h", "IC50 [µM]": 30}
{"Compound": "C=CC(=O)N1CCN(c2nc(=O)n(-c3c(C)ccnc3C(C)C)c3nc(-c4c(O)cccc4F)c(F)cc23)[C@@H](C)C1", "cell line": "KYSE-410", "test": "ATP luminescence", "IC50 [µM]": 0.0676}
